According to ChEMBL document CHEMBL3243961, “Synthesis and biological activity of 8-arylergolines” (1977):
Active and inactive are the calls of the source. The calls are words filed in the database; no cut-off is given here.

What was measured:
Rattus norvegicus [1] = species: Rattus norvegicus; test: Oxytocic activity in rat uterus smooth muscle up to 10 ug/ml; assay type: functional, tissue-based; settings: Muscle tissue
Rattus norvegicus [2] = test: Antidepressant activity in rat assessed as antimuricidal activity at 0.625 mg/kg, ip; assay type: functional, organism-based; parameters: dose 0.625 mg/kg
Rattus norvegicus [3] = test: Decrease in prolactin level in rat serum at 1 mg, ip by radioimmunoassay; assay type: functional
In short: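 Rats received test compound ip at 1 mg per rat. Serum prolactin was then measured by radioimmunoassay, and the result was expressed as the percent drop in serum prolactin.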

Rattus norvegicus [4] = test: Antidepressant activity in rat assessed as antimuricidal activity at 20 mg/kg, ip; assay type: functional, organism-based; parameters: dose 20 mg/kg
In short: (§1)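 Rats screened in an antimuricidal (mouse-killing) test, used as a possible indicator of antidepressant activity.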

[5] = target: Serotonin (5-HT) receptor (Rattus norvegicus) (UniProt P35563+P35365+P32305+P31388+Q9JJ16+P28564+P30994+Q62758+P08909+P14842+P30940+P35364+P19327+P28565); test: Inhibition of 5-HT receptor in rat stomach fundus relative to methysergide; assay type: tissue-based
[6] = target: T1, Adrenergic receptor alpha (Rattus norvegicus) (UniProt P15823+P23944+P43140+P22086+P19328+P22909); test: Blockade of alpha-adrenoceptor in rat aorta; assay type: tissue-based
Rattus norvegicus [7] = test: Antidepressant activity in rat assessed as antimuricidal activity at 10 mg/kg, ip; assay type: functional, organism-based; parameters: dose 10 mg/kg; in short: as §1
[8] = target: T1, Adrenergic receptor alpha (Rattus norvegicus); test: Blockade of alpha-adrenoceptor in rat aorta assessed as rightward shift in norepinephrine dose response curve; assay type: tissue-based
Rattus norvegicus [9] = test: Antidepressant activity in rat assessed as antimuricidal activity at 5 mg/kg, ip; assay type: functional, organism-based; parameters: dose 5 mg/kg; in short: as §1
Rattus norvegicus [10] = test: Decrease in prolactin level in rat serum at 10 ug, ip by radioimmunoassay; assay type: functional

## Cc1ccc([C@@H]2C=C3c4cccc5[nH]cc(c45)C[C@H]3N(C)C2)cc1
Rattus norvegicus [1]
  Activity: inactive

## CN1C[C@@H](c2ccccc2)C=C2c3cccc4c3[C@@H](CN4)C[C@H]21
Rattus norvegicus [1]
  Activity: inactive

## COc1ccc([C@H]2C=C3c4cccc5c4[C@@H](CN5)C[C@H]3N(C)C2)cc1
Rattus norvegicus [1]
  Activity: inactive

## CN1C[C@@H](c2ccc3c(c2)OCO3)C=C2c3cccc4c3[C@@H](CN4)C[C@H]21
Rattus norvegicus [1]
  Activity: inactive

## CN1CCC=C2c3cccc4[nH]cc(c34)CC21 (racemic)
Rattus norvegicus [2]
  Activity: Active

## Cc1ccc([C@H]2C=C3c4cccc5c4[C@@H](CN5)C[C@H]3N(C)C2)cc1
Rattus norvegicus [1]
  Activity: inactive

## CN1C[C@@H](c2ccccc2)C=C2c3cccc4[nH]cc(c34)C[C@H]21.O=C(O)/C=C\C(=O)O
Rattus norvegicus [3]
  inhibition (INH): 88%
Rattus norvegicus [4]
  Activity: inactive
[5]
  5-HT antagonist potency relative to methysergide: 10%
Rattus norvegicus [1]
  Activity: inactive
[6]
  inhibition: Active

## Cc1ccc([C@@H]2C=C3c4cccc5c4[C@@H](CN5)C[C@H]3N(C)C2)cc1
Rattus norvegicus [1]
  Activity: inactive

## CN1C[C@H](c2ccc3c(c2)OCO3)C=C2c3cccc4[nH]cc(c34)C[C@H]21
Rattus norvegicus [3]
  inhibition: inactive
[5]
  5-HT antagonist potency relative to methysergide: 50%
Rattus norvegicus [7]
  Activity: Active
Rattus norvegicus [1]
  Activity: inactive
[8]
  fold change (FC): 2

## CN1C[C@H](c2ccc3c(c2)OCO3)C=C2c3cccc4c3[C@@H](CN4)C[C@H]21
Rattus norvegicus [1]
  Activity: inactive

## COc1ccc([C@@H]2C=C3c4cccc5c4[C@@H](CN5)C[C@H]3N(C)C2)cc1
Rattus norvegicus [1]
  Activity: inactive

## CN1C[C@H](c2ccccc2)C=C2c3cccc4[nH]cc(c34)C[C@H]21.O=C(O)/C=C\C(=O)O
Rattus norvegicus [3]
  inhibition (INH): 71%
[5]
  5-HT antagonist potency relative to methysergide: 50%
Rattus norvegicus [1]
  Activity: inactive
Rattus norvegicus [9]
  Activity: Active
[8]
  fold change (FC): 2

## CN1CC(c2ccc(Cl)cc2)C=C2c3cccc4c3[C@@H](CN4)C[C@H]21 (stereo partly drawn)
Rattus norvegicus [1]
  Activity: inactive

## COc1ccc([C@@H]2C=C3c4cccc5[nH]cc(c45)C[C@H]3N(C)C2)cc1.O=C(O)/C=C\C(=O)O
Rattus norvegicus [3]
  inhibition (INH): 81%
[5]
  5-HT antagonist potency relative to methysergide: 100%
Rattus norvegicus [7]
  Activity: Active
Rattus norvegicus [1]
  Activity: inactive
[6]
  inhibition: Active

## CC(C)[C@H]1C(=O)N2CCC[C@H]2[C@]2(O)O[C@](NC(=O)[C@@H]3C=C4c5cccc6[nH]cc(c56)C[C@H]4N(C)C3)(C(C)C)C(=O)N12 [ERGOCORNINE]
Rattus norvegicus [10]
  inhibition (INH): 60%

## CN1C[C@H](c2ccccc2)C=C2c3cccc4c3[C@@H](CN4)C[C@H]21
Rattus norvegicus [1]
  Activity: inactive

## CN1CC(c2ccc(O)cc2)C=C2c3cccc4c3[C@@H](CN4)C[C@H]21 (stereo partly drawn)
Rattus norvegicus [1]
  Activity: inactive
